# Measured values collected from several papers.
# Protocols differ between the studies behind these lines.
# Organism: Bacillus cereus
SMILES,test,system,endpoint,result
CO[C@H]1O[C@H](COC(c2ccccc2)(c2ccccc2)c2ccccc2)[C@@H](OC(=O)c2ccc(C(C)(C)C)cc2)[C@H](OC(=O)c2ccc(C(C)(C)C)cc2)[C@H]1OC(=O)c1ccc(C(C)(C)C)cc1,"microbial growth, broth dilution",,MIC,0.75 µg/mL
O=C(O)CN1C(=O)/C(=C/c2c3ccccc3c(-c3ccc(N(c4ccccc4)c4ccccc4)cc3)c3ccccc23)SC1=S,"microbial killing, broth dilution",ATCC10876,MBC,> 1000 µg/mL
O=C(O)c1cn(C2CC2)c2cc(N3CCNCC3)c(F)cc2c1=O,microbial growth,,MIC,1.56 µM
O=C(O)CN1C(=O)/C(=C/c2ccc(-c3ccc(N(c4ccccc4)c4ccccc4)cc3)c3ccccc23)NC1=S,"microbial growth, broth dilution",ATCC10876,MIC,> 1000 µg/mL
CN[C@H](CC(C)C)C(=O)N[C@H]1C(=O)N[C@@H](CC(N)=O)C(=O)N[C@H]2C(=O)N[C@H]3C(=O)N[C@H](C(=O)N[C@H](C(=O)O)c4cc(O)cc(O)c4-c4cc3ccc4O)[C@H](O)c3ccc(c(Cl)c3)Oc3cc2cc(c3O[C@@H]2O[C@H](CO)[C@@H](O)[C@H](O)[C@H]2O[C@H]2C[C@](C)(N)[C@H](O)[C@H](C)O2)Oc2ccc(cc2Cl)[C@H]1O,"microbial growth, broth dilution",ATCC13061,MIC,1 µg/mL
CNC(=O)[C@@H](C)[C@H]1C(=O)/C(=C(O)/C=C/C(C)=C/[C@@H](C)[C@H]2O[C@@]3(C)O[C@H](C=C[C@@]34CO4)[C@@H]2C)C(=O)N1[C@@H]1CC[C@H](O)[C@H](C)O1,microbial growth,,MIC,> 100 µM
Nc1ccc(-c2nc(-c3ccc(Oc4ccc(C(F)(F)F)cc4)cc3)no2)cc1,"microbial growth, broth dilution",ATCC13061,MIC,4 µg/mL
O=C(Nc1ccc(S(=O)(=O)c2nccs2)cc1)c1cc(N=Nc2nccs2)ccc1O,"microbial growth, broth dilution",,MIC,200 µg/mL
CC(=O)NC[C@H]1CN(c2ccc(N3CCOCC3)c(F)c2)C(=O)O1,"microbial growth, broth dilution",ATCC13061,MIC,1 µg/mL
O=C1NC(=S)S/C1=C\c1ccc(-c2ccc(N(c3ccccc3)c3ccccc3)cc2)cc1,"microbial killing, broth dilution",ATCC10876,MBC,> 1000 µg/mL
